Compound activity: PubChem, The Scripps Research Institute Molecular Screening Center
SIAE primary: blocks human sialic acid acetylesterase; SIAE FP-Rh probe binding, fluorescence polarization; inhibition, % at 9.66 µM; 370,000 tested, 0.69% active; AID 1053197;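 active = inhibition above a cutoff: mean of compounds within the control limits plus 3 SD of those, cut at about 17% in these data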;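 note: 0% = plate median of compound wells and 100% = probe without SIAE protein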
TCR-CD3 inh: blocks the human TCR-CD3 interaction | inhibition, % at 9.4 µM | TAMRA-labeled TCR probe fluorescence, biochemical | AID 651800 | 360,000 tested, 0.37% active;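 note: recombinant mutant TCR 2C K166C tagged with TAMRA read by polarization; 0% = receptor in buffer alone and 100% = receptor with positive control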
mABHD4 FP: ABHD4 (mouse) inhibition, primary FP screen. purified mABHD4, FP-Rh probe fluorescence polarization. 370,000 tested, 0.54% active. Q8VD66. AID 720543. inhibition, % at 8.92 µM;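 active = inhibition exceeding the mean over every tested compound plus 3 SD, cut at about 30% in these data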;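 note: 0% = plate median of compound wells and 100% = S159A mutant with DMSO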
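Test system: mABHD4 protein | Buffer or medium: HEPES pH 7.0 buffer, 150 mM NaCl, 0.01% Pluronic F-127 | Probe or stimulus: FP-Rh fluorescent activity-based probe, added after compound pre-incubation | Timing: Pre-incubation 45 min, probe exposure 60 min, at 25 °C | Technique: Fluorescence polarization, excitation 525 nm, emission 598 nm, BODIPY TMR filters | Repeats: Single well per compound (singlicate)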
HTRA1 inhibitor: blocks human HTRA1 serine peptidase | inhibition, % at 5.96 µM | recombinant HTRA1, FP-rhodamine activity-based probe, fluorescence polarization | Q92743 | AID 504803 | 340,000 tested, 0.5% active; in the data active = inhibition above about 36%;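 note: 0% = enzyme with DMSO and 100% = wells lacking enzyme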
Target sequence (Q92743 whole entry, looked up): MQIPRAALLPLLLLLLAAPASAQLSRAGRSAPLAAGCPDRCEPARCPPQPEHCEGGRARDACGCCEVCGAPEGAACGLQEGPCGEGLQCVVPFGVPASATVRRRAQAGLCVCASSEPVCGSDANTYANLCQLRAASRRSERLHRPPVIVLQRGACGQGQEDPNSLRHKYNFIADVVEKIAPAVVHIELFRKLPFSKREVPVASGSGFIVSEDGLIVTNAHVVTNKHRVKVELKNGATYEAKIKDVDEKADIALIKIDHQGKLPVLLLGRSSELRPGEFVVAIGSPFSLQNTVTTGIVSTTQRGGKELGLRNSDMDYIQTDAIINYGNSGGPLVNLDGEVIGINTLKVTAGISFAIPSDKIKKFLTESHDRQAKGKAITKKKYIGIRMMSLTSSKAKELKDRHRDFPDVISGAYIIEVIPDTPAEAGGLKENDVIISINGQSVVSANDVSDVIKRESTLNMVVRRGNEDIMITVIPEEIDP
PRMT1 FP inh: blocks human protein arginine methyltransferase 1; Q99873; recombinant PRMT1, activity-based probe fluorescence polarization; inhibition, % at 2.79 µM; 370,000 tested, 1.3% active; AID 652257;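 active = inhibition above about 21% made by adding two undisclosed values, limit read from the data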
HTRA1 conf: confirmation of human HTRA1 inhibitors; shares compounds with HTRA1 inhibitor; recombinant HTRA1, FP-rhodamine activity-based probe, fluorescence polarization; inhibition, % at 5.96 µM; 1,600 tested, 66% active;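 active = mean inhibition over three repeats above a set limit taken from the earlier primary screen, cut at about 37% in these data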;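 note: 0% = HTRA1 with DMSO and 100% = wells lacking HTRA1; inhibitors block probe binding so polarization drops and inhibition rises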
BSA probe FL: BSA probe counter-screen for TCR-CD3 inhibitors; shares compounds with TCR-CD3 inh; TAMRA-labeled BSA probe fluorescence counterscreen; inhibition, % at 9.4 µM; 1,200 tested, 10% active; AID 652035; in the data active = inhibition above about 23%;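 note: 0% = buffer low control and 100% = reference high control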
TCR-CD3 inh conf: confirmation of human TCR-CD3 interaction inhibitors; shares compounds with TCR-CD3 inh; inhibition, % at 9.4 µM; AID 652036; TAMRA-labeled TCR probe fluorescence binding assay; 1,200 tested, 48% active
PRMT1 inh conf: confirmation of human PRMT1 inhibitors. shares compounds with PRMT1 FP inh. recombinant His-PRMT1, activity-based probe fluorescence polarization. 3,300 tested, 42% active. inhibition, % at 2.79 µM;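 active = mean inhibition across replicates above the hit cutoff derived for the earlier primary screen, cut at about 22% in these data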
mABHD4 conf: confirmation of mouse ABHD4 inhibitors; shares compounds with mABHD4 FP; purified mABHD4, FP-Rh probe fluorescence polarization; inhibition, % at 8.92 µM; 1,800 tested, 55% active; AID 720658;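 active = mean inhibition across replicates above the hit cutoff set in the primary screen, cut at about 30% in these data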;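 note: 0% = wild-type ABHD4 with DMSO and 100% = catalytically dead S159A mutant with DMSO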
SIAE confirm: confirmation of human SIAE inhibitors; shares compounds with SIAE primary; SIAE FP-Rh activity-based probe, fluorescence polarization; inhibition, % at 9.66 µM; 2,300 tested, 13% active;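 active = mean inhibition of the replicates above the hit cutoff set in the primary screen, cut at about 17% in these data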;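 note: 0% = SIAE with DMSO and probe and 100% = probe without SIAE; inhibitors lower polarization as more probe stays unbound to SIAE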
* marks the source's active call; other numbers are inactive results; . = no result shown; + = active, no number. Compounds with a hit are over-represented: about 2.6% of the library has one in this group of screens. Cut-off read from the data, not from the text of the source, unless noted: active = inhibition above about 19%; inactive = the rest.

SMILES	SIAE primary	TCR-CD3 inh	mABHD4 FP	HTRA1 inhibitor	PRMT1 FP inh	HTRA1 conf	mABHD4 conf	SIAE confirm	others
Oc1ccc(/C=N/N(c2ccccc2)c2ccccc2)c(O)c1O	20.3*	10.2	39.2*	68.3*	12.4	78.9*	30.4*	-30.4
COC(=O)c1c(C)oc2ccc(OC(=O)N3CCOCC3)cc12	1.3	5.4	19.9	-4.0	-1.9	.	.	.
CC(C)NC1(C(N)=O)CCN(Cc2ccccc2)CC1	0.6	1.8	1.1	-1.0	-0.2	.	.	.
Oc1ccc(NCc2ccccc2OCc2ccccc2F)cc1	34.5*	11.3	49.0*	62.5*	11.7	21.5	50.0*	10.5
O=S(=O)(Nc1ccc(N=Nc2ccc(O)c3ccccc23)cc1)c1ccccc1	35.9*	1.8	-2.5	44.2*	5.7	30.9	.	-38.0
CC1C(=O)OC(c2ccc(Br)cc2)C(C)(C)C1=O (stereo unspecified)	5.9	7.4	-5.4	2.2	-3.6	.	.	.
Nc1ccc(Oc2ccc(N)c([N+](=O)[O-])c2)cc1[N+](=O)[O-]	2.7	-1.8	3.4	5.0	9.7	.	.	.
O=[N+]([O-])c1cc(Br)cc(C=Nc2ccc3c(c2)OCO3)c1O	-15.8	8.3	25.5	3.2	-1.6	.	.	.
O=C(N/N=C/c1ccc(O)c2ncccc12)c1cccc(Br)c1	28.9*	0.2	8.8	67.1*	-3.5	59.1*	.	12.6
COc1cc(/C=C/c2ccc3c(Br)cc(Br)c(O)c3n2)ccc1O	27.7*	-0.3	-0.1	43.9*	-1.0	31.2	.	-5.1
Cc1c(Br)c(O)c(Br)c2sc(=O)oc12	28.9*	25.0*	67.1*	47.1*	80.3*	1.5	66.2*	10.3	BSA probe FL=-7.5;TCR-CD3 inh conf=5.1
CC(=O)Nc1ccc(S(=O)(=O)Nc2cccc3[nH]ncc23)cc1	10.2	2.9	1.7	-1.8	3.9	.	.	.
Cc1ccc(-c2ccccc2NC(=O)CS(=O)CC(=O)Nc2ccc(C)c(Cl)c2)o1 (stereo unspecified)	45.4*	85.4*	35.9*	38.8*	52.4*	22.0	16.1	10.0	BSA probe FL=11.2;TCR-CD3 inh conf=6.0
C=C1N(C)c2cc([N+](=O)[O-])c(N)cc2C1(C)C	18.0*	1.4	22.9	54.2*	3.2	32.7	.	15.0
CCC1Sc2ccc(S(=O)(=O)CCC(=O)Nc3c(Cl)cc(OC)cc3OC)cc2NC1=O (stereo unspecified)	-3.3	-1.0	0.8	-0.4	-5.0	.	.	.
C[C@@H]1CN([C@H](C)CO)C(=O)c2cc(Br)cnc2O[C@H]1CN(C)C(=O)c1ccc(F)cc1	0.2	3.4	-1.5	.	-5.6	.	.	.
COc1cc(-c2ccc(Nc3ccccc3C(=O)O)c(OC)c2)ccc1Nc1ccccc1C(=O)O	30.5*	9.8	53.6*	42.4*	7.6	56.0*	80.2*	22.1*
Cc1cc(-c2n[nH]c(=S)n2/N=C/c2ccc(C)o2)n[nH]1	6.0	5.5	-1.8	1.7	-3.5	.	.	.
COc1cccc2c1-c1c(O)cccc1C2=O	2.5	0.1	-0.8	-0.9	-2.0	.	.	.
Cn1cc(C(=O)N/N=C/c2c(O)ccc3ccccc23)ccc1=O	30.3*	37.9*	31.0*	62.0*	-3.3	42.4*	29.5*	8.9	BSA probe FL=-22.5;TCR-CD3 inh conf=24.3*
CCN(CC)C(=O)[C@H]1C[C@H](CC(=O)NCc2ccc(OC)c(OC)c2)C(=O)N2CCc3c([nH]c4cc(-c5ccco5)ccc34)[C@]12C	6.3	-1.9	-7.5	-2.8	17.5	.	.	.
CC(C)N1CCc2c(-c3nc4ccccc4s3)csc2C1	4.5	.	1.7	.	-2.3	.	.	.
Cc1cc(C(=O)COc2cccc3cccnc23)c(C)n1C	22.5*	11.3	74.1*	80.4*	20.4	16.3	12.2	4.8
Cc1cc(N2CCN(C(=O)Oc3ccc(-c4ccccc4)cn3)CC2)c2ccccc2n1	-1.4	.	11.7	.	-3.3	.	.	.
S=C(NN=C1CCCCC1=NNC(=S)N1CCOCC1)N1CCOCC1	10.6	9.6	24.6	.	15.2	.	.	.
SMILES	SIAE primary	TCR-CD3 inh	mABHD4 FP	HTRA1 inhibitor	PRMT1 FP inh	HTRA1 conf	mABHD4 conf	SIAE confirm	others
Cc1ccc2c(c1)c1c3n2CC(=C2C(=O)OC(C)(C)OC2=O)NC3CCC1 (stereo unspecified)	7.8	16.6	37.0*	50.9*	2.6	61.4*	30.5*	.
COc1ccccc1Cc1c(C2CCCCC2)nc2c(C)cc(Br)cn12	-7.2	-1.3	-2.8	.	4.2	.	.	.
Cc1cc2nc3c(=O)[nH]c(=S)[nH]c3nc2cc1NC(=O)C(F)(F)F	21.4*	70.4*	65.1*	45.7*	164.8*	3.0	18.4	8.5	BSA probe FL=-1.8;TCR-CD3 inh conf=8.6
Cn1c(=O)c(NCCc2ccccc2)c2c3c(cccc31)C(=O)c1ccccc1-2	169.9*	+	198.0*	146.1*	+	149.2*	+	159.6*	BSA probe FL=+;TCR-CD3 inh conf=+
CCCC(=Nc1ccc(N)cc1)C1=C(O)C(C(=O)OC)C(C)(C)CC1=O (stereo unspecified)	35.2*	66.7*	79.3*	60.7*	16.1	59.2*	14.3	10.2	BSA probe FL=8.3;TCR-CD3 inh conf=8.0
CN1C[C@@H]2[C@@H]3C(=O)N(Cc4ccccc4)C(=O)[C@@H]3[C@](Cc3ccccc3)(C1=O)N2C(=O)c1ccc(C(C)(C)C)cc1	2.9	-1.6	0.6	-19.9	-2.9	.	.	.
C=CCn1c(SCC(=O)c2ccc(O)c(O)c2)nnc1-c1cccc(C)c1	18.7*	13.8	41.1*	70.2*	7.5	77.6*	29.8*	5.1
O=c1ccc2c(-c3ccccc3)c3ccc(O)cc3oc-2c1	36.3*	-39.7	43.0*	60.3*	90.0*	61.3*	81.3*	35.7*
Cc1ccc2sc(NNC(=O)c3cc(=O)c4ccccc4o3)nc2c1C	25.4*	-9.8	40.9*	69.8*	9.8	131.6*	59.2*	33.1*
CN(c1ccccc1)S(=O)(=O)c1ccc(NC(=O)c2ccccc2)cc1	-12.8	-6.3	-17.7	-45.8	0.4	.	.	.
COc1cccc(CNC(=O)[C@H]2CCCN2C(=O)[C@H]2CCCN2C(=O)c2ccc(F)c(F)c2)c1	-3.1	6.3	1.2	.	-0.1	.	.	.
Fc1cccc(NC(=S)NNc2c3ccccc3nc3ccccc23)c1	38.7*	-8.6	28.2	36.5*	0.6	28.8	.	8.5
Cc1ccc(N2C(=O)C3C(C2=O)N2CCCN2C3c2ccccc2)cc1C (stereo unspecified)	9.4	-0.4	2.1	0.0	1.0	.	.	.
